# Test results as given in article PMC5131535 (ACS chemical neuroscience, 2016).
# “Also recorded” adds a separate entry of the source.
# Assays:
# [1] = target: Kir1.1 (Rattus norvegicus, UniProt P35560); assay: Tl+ flux selectivity assay, Kir1.1; format: cell-based
# In short: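 Tetracycline-inducible stable T-REx-HEK-293 lines, induced overnight with 1 µg/ml tetracycline in DMEM/10% dialyzed FBS. Cells loaded 1 hr with 1.2 µM Thallos-AM in HBSS/20 mM HEPES pH 7.3 with 0.01% Pluronic F-127. Baseline fluorescence (ex 470, em 540 nm) read at 1 Hz before adding stimulus buffer with 1.8 mM Tl₂SO₄. Traces normalized to first point and vehicle-subtracted; slope taken 5–20 s post-Tl⁺; IC50 by nonlinear regression of CRCs.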
# [2] = system: Kir7.1 pore mutants; format: cell-based, human; conditions: 3 µM, -120 mV
# In short: (§1)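 Single pore-lining residues were mutated on a WT or M125R Kir7.1 background and expressed transiently with EGFP in HEK-293T cells. The whole-cell step-ramp protocol from a −75 mV holding potential was used, with test compound at 3 µM. Read-out was % inhibition of current at −120 mV, mean ± SEM, tested against the respective parent channel (P < 0.05).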
# [3] = target: Kir7.1 pore mutants (Homo sapiens, UniProt O60928, T153C); format: cell-based; conditions: 3 µM, -120 mV
# Sequence of Kir7.1 pore mutants (Homo sapiens, UniProt O60928, T153C) (O60928 whole entry T153C): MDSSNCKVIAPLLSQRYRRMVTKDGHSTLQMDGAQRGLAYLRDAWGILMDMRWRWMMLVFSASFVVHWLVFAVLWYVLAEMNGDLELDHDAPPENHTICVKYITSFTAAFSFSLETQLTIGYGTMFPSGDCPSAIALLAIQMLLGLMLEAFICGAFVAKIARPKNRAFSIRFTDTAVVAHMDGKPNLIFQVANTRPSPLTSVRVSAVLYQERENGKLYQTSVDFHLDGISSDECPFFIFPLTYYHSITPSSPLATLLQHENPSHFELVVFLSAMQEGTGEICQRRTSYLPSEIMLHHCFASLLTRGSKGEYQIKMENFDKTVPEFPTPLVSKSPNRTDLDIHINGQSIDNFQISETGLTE
# In short: as §1
# [4] = target: Kir7.1 pore mutants (Homo sapiens, UniProt O60928, I160M); format: cell-based; conditions: 3 µM, -120 mV
# Sequence of Kir7.1 pore mutants (Homo sapiens, UniProt O60928, I160M) (O60928 whole entry I160M): as the sequence (O60928 whole entry T153C) above, with C153T, I160M counted along it
# In short: as §1
# [5] = target: Kir7.1 pore mutants (Homo sapiens, UniProt O60928, L146V); format: cell-based; conditions: 3 µM, -120 mV
# Sequence of Kir7.1 pore mutants (Homo sapiens, UniProt O60928, L146V) (O60928 whole entry L146V): as the sequence (O60928 whole entry T153C) above, with L146V, C153T counted along it
# In short: as §1
# [6] = target: Kir7.1 pore mutants (Homo sapiens, UniProt O60928, A161S); format: cell-based; conditions: 3 µM, -120 mV
# Sequence of Kir7.1 pore mutants (Homo sapiens, UniProt O60928, A161S) (O60928 whole entry A161S): as the sequence (O60928 whole entry T153C) above, with C153T, A161S counted along it
# In short: as §1
# Sequence of Kir1.1 (P35560 whole entry): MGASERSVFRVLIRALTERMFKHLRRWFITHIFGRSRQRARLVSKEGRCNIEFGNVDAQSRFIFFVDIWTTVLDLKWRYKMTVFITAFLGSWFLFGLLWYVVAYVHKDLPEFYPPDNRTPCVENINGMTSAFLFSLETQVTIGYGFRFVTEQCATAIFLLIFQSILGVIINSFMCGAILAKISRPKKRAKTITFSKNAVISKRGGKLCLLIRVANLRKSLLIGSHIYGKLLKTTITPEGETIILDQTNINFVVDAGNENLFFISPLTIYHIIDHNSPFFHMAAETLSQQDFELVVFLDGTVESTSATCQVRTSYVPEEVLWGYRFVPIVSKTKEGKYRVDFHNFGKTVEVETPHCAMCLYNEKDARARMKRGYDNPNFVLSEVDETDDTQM
compound,measurement,setting,value
Oc1c(CN2CCC(Cc3ccccc3)CC2)cc(Cl)c2cccnc12 [VU714],Kir1.1 (ROMK) IC50 (Tl+ flux),[1],weakly inhibited
same,IC50,[1]; read-out: Kir1.1 (ROMK) IC50 (Tl+ flux),16 µM
same,Effect of double mutation E149Q and A150S on sensitivity,[2],additive loss of VU714 sensitivity; also recorded: virtually eliminated block of the channel
same,Effect of mutation E149D on block,[2],no effect on block
same,Effect of mutation T153C/WT on channel inhibition,[3],increased channel inhibition
same,Effect of mutation I160M on Kir7.1 inhibition,[4],no effect
same,Effect of mutation L146V on Kir7.1 inhibition,[5],no effect
same,Effect of mutation A161S on Kir7.1 inhibition,[6],no effect
